“Also recorded” adds a separate entry of the source. No end group written: not given here.
Tests used:
Type in all cases: physicochemical
[1] = Amyloid formation monitored by time-dependent far-UV ECD spectroscopy; settings: for amyloidogenicity overall (in words): all tested conditions (H2O, 10% EtOH, 50% MeOH), FTIR, AFM; for amyloidogenicity overall (in words) / amyloid formation in 10% EtOH (in words) / amyloid formation in 50% MeOH (in words): ECD; for amyloid formation in 10% EtOH (in words): 10% EtOH:90% H2O (ε = 68.742); for amyloid formation in 10% EtOH (in words) / time to form amyloid in 50% MeOH / amyloid formation in 50% MeOH (in words) / time to form β-sheets / B-type ECD spectrum in water: 37 °C; for amyloid formation in 10% EtOH (in words) / amyloid formation in 50% MeOH (in words) / time to form β-sheets / B-type ECD spectrum in water: stirred 500–600 rpm; for time to form amyloid in 50% MeOH / amyloid formation in 50% MeOH (in words): 50% MeOH:50% H2O (ε = 51.347); for time to form amyloid in 50% MeOH: stirred; for time to form amyloid in 50% MeOH / time to form β-sheets / B-type ECD spectrum in water: ECD read-out; for time to form β-sheets / B-type ECD spectrum in water: 100% H2O
Outline: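 Peptides were dissolved at 0.15–1.50 mg/mL in water, 10% EtOH or 50% MeOH. Concentration was set by A280 of 5-fold dilutions (ε Tyr 1280, Trp 5690 M⁻¹ cm⁻¹), with pH adjusted by NaOH/HCl. Samples were stirred at 500–600 rpm, 37 °C, and measured directly at 0–168 h. Spectra covered 185–260 nm, 0.1 mm cell, 25 °C, three scans averaged, solvent-subtracted, Savitzky–Golay smoothed, and converted to mean residue ellipticity.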

[2] = AFM surface morphology of amyloid fibrils; settings: 1.5 mg/mL, pH 3.8, 24 h mixing at 37 °C, 5 µL dried on mica
Outline: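 Hexapeptide at a final 1.5 mg/mL, pH 3.8, was stirred at 500–600 rpm at 37 °C for 24 h. This was the same stock used for FTIR and ECD. The 24-h solution was dropped on freshly cleaved mica and vacuum-dried for 24 h. Images were taken in dynamic mode near densely packed areas, with a 10×10 µm window and 512 pixels per line.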

[3] = Water solubility / peptide concentration needed for amyloid formation; settings: pure water

Substance	amyloidogenicity overall (in words) [1]	AFM morphology (in words) [2]	amyloid formation in 10% EtOH (in words) [1]	time to form amyloid in 50% MeOH [1]	amyloid formation in 50% MeOH (in words) [1]	ECD mean residue ellipticity Θ, positive maximum at 208 nm ([1]; B-type spectrum after 24 hours)	time to form β-sheets / B-type ECD spectrum in water [1]	water solubility (in words) [3]	ECD mean residue ellipticity Θ at 202 nm ([1]; 50% MeOH, B-type signal)
LNIQWL [LNIQWL]	remains amyloidogenic	granular	–	–	–	–	–	–	–
LNQQNY [LNQQNY]	highly amyloidogenic	–	forms amyloid very slowly	≤ 24 h	–	–	–	–	–
NNQQNL [NNQQNL]	–	empty AFM image	–	–	very slow amyloid formation	–	–	–	–
LYQQNY [LYQQNY]	highly amyloidogenic	–	Amyloid formation is confirmed	–	Amyloid formation is confirmed	~+57000 deg cm^2 dmol^−1	–	–	–
NNQQWL [NNQQWL]	resists amyloid formation	no detectable structures	–	–	No amyloid formation was observed	–	> 144 h	–	–
LYIQNY [LYIQNY]	highly amyloidogenic	–	rapid amyloid formation	–	rapid amyloid formation; also recorded: faster assembly	–	–	water‐soluble	–
GNNQQNY [GNNQQNY, reference compound]	–	Fibrillar amyloid formation	–	–	–	–	–	–	–
NNQQNY [NNQQNY]	highly amyloidogenic	Fibrillar amyloid formation	preventing amyloid formation	within hours; also recorded: a few hours	β‐sheets formed; also recorded: forms amyloid in 50% MeOH	–	–	highly water‐soluble	~53000 deg cm^2 dmol^−1
NNIQWL [NNIQWL]	did not form amyloid under any of the tested conditions	no evidence of filament formation	–	–	–	–	–	–	–
LYIQWL [LYIQWL]	highly amyloidogenic	Fibrillar amyloid formation	form amyloid	–	form amyloid	–	1 h	–	–
LYIQNL [LYIQNL]	highly amyloidogenic	–	form amyloid	–	form amyloid	–	–	–	–
